Measured values from different studies.
Compare with care: the assays were run in different laboratories.
PFF0160c: Dihydroorotate dehydrogenase (quinone), mitochondrial (PFF0160c, Plasmodium falciparum, UniProt Q08210)
OPRK1: Kappa-type opioid receptor (OPRK1, Homo sapiens, UniProt P41145)
PROC: Vitamin K-dependent protein C (PROC, Homo sapiens, UniProt P04070)
PFF0160c E182D: Dihydroorotate dehydrogenase (quinone), mitochondrial (PFF0160c, Plasmodium falciparum, UniProt Q08210, E182D)

Compound | target | effect on | mode | technique | IC50
Cc1c(C2(c3ccc(C(F)F)nc3)CC2)c[nH]c1C(=O)NC(C)c1nc[nH]n1 (stereo not drawn) | PFF0160c | enzyme activity | inhibitor | absorbance | > 30000 nM
CC(c1ccc(Cl)c(Cl)c1)c1nn2c(-c3ccccc3F)nnc2s1 (stereo not drawn) | PFF0160c | enzyme activity | inhibitor | absorbance | 541 nM
Cc1c(C2(c3ccc(C(F)(F)F)cc3F)CC2)c[nH]c1C(=O)NC(C)c1nc[nH]n1 (stereo not drawn) | PFF0160c | enzyme activity | inhibitor | absorbance | > 100000 nM
CC(CCc1ccccc1)NC(C)C(O)c1ccc(O)cc1 (stereo not drawn) | OPRK1 | ligand displacement | – | radioligand | 4980 nM
CC(C)C[C@@H]1C(=O)N[C@H]([C@@H](C)O)C(=O)N[C@H](C)[C@@H](C)C(=O)O[C@@H](Cc2ccccc2)C(=O)N(C)[C@@H](C(C)C)C(=O)N2CCC[C@H]2C(=O)N(C)[C@H](Cc2ccccc2)C2=N[C@@H](CS2)C(=O)N[C@H](C)C2=N[C@@H](CS2)C(=O)N1C | PROC | enzyme activity | inhibitor | – | 66600 nM
CC1CN(Cc2ccc(-c3ccc(C(=O)NCC4CCCO4)cn3)cc2)CC(C)O1 (stereo not drawn) | PFF0160c E182D | enzyme activity | inhibitor | absorbance | 3280 nM
O=C(Nc1ccccc1)OCC(CN1CCCCC1)OC(=O)Nc1ccccc1 (stereo not drawn) | OPRK1 | ligand displacement | – | radioligand | 1420 nM
Cc1nc(NC2Cc3cc(F)c(F)cc3C2)c2c(C(F)(F)F)noc2n1 | PFF0160c | enzyme activity | inhibitor | absorbance | 22 nM
Cc1c(Cc2ccc(C(F)(F)F)nc2)c[nH]c1C(=O)NC(C)c1cc(C(N)=O)[nH]n1 (stereo not drawn) | PFF0160c | enzyme activity | inhibitor | absorbance | 350 nM
COc1ccc(-n2ccnc2SCC(=O)Nc2cc(C)ccc2C)c(OC)c1 | PFF0160c | enzyme activity | inhibitor | absorbance | 324 nM
Cc1c(Cc2ccc(C(F)(F)F)nc2)c[nH]c1C(=O)N[C@@H](C)C(N)=O | PFF0160c | enzyme activity | inhibitor | absorbance | > 100000 nM
CC[C@H]1NC(=O)[C@@H]2CSC(=N2)[C@H](Cc2ccccc2)N(C)C(=O)[C@@H]2CCCN2C(=O)[C@H](C(C)C)N(C)C(=O)[C@H](Cc2ccccc2)OC(=O)[C@H](C)[C@@H](C)NC(=O)[C@@H]([C@@H](C)O)NC(=O)[C@@H](CC(C)C)N(C)C(=O)[C@@H]2CSC1=N2 | PROC | enzyme activity | inhibitor | – | 62000 nM
CC(=O)c1c(Nc2c(C)cc(C)cc2C)oc(C)cc1=O | PFF0160c E182D | enzyme activity | inhibitor | absorbance | 659 nM
O=S(=O)(O)c1nc2ccccc2[nH]1 | racE (Bacillus subtilis, UniProt P94556, N75L) | enzyme activity | inhibitor | absorbance | 198000 nM
Cc1noc2nc(C(F)(F)F)nc(NC3Cc4cc(F)c(F)cc4C3)c12 | PFF0160c | enzyme activity | inhibitor | absorbance | 110 nM
Cc1c(C2(c3cccc(C(F)(F)F)c3)CC2)c[nH]c1C(=O)NC(C)c1nc[nH]n1 (stereo not drawn) | PFF0160c | enzyme activity | inhibitor | absorbance | 30000 nM
Cn1cc(-c2ccc(-n3ccc(OCc4ccc(Cl)cn4)cc3=O)cn2)cn1 | PFF0160c E182D | enzyme activity | inhibitor | absorbance | 7020 nM
Cc1noc2nc(C(F)(F)F)nc(Nc3ccc(C(F)(F)F)cc3)c12 | PFF0160c | enzyme activity | inhibitor | absorbance | 610 nM
CCc1nc2nc(C)cc(Nc3ccc4c(c3)OCCO4)n2n1 | PFF0160c E182D | enzyme activity | inhibitor | absorbance | > 10000 nM
Cc1nc(Nc2ccc(C)c(Cl)c2)c2c(C)noc2n1 | PFF0160c | enzyme activity | inhibitor | absorbance | 130 nM
CN(C)S(=O)(=O)c1ccc(Sc2ccccc2)c(C(=O)N2CCCC(C(N)=O)C2)c1 (stereo not drawn) | PFF0160c E182D | enzyme activity | inhibitor | absorbance | 2560 nM
Cc1nc(Nc2ccc(S(F)(F)(F)(F)F)cc2)c2c(C(F)(F)F)noc2n1 | PFF0160c | enzyme activity | inhibitor | absorbance | 43 nM
Cc1c(Cc2ccc(C(F)(F)F)cc2F)c[nH]c1C(=O)NC(C)c1nc[nH]n1 (stereo not drawn) | PFF0160c | enzyme activity | inhibitor | absorbance | 350 nM
Cc1nc(NC2CCc3ccc(Cl)cc3C2)c2c(C)noc2n1 (stereo not drawn) | PFF0160c | enzyme activity | inhibitor | absorbance | 17 nM
CNC(=O)[C@H](C)NC(=O)c1[nH]cc(Cc2ccc(C(F)(F)F)nc2)c1C | PFF0160c | enzyme activity | inhibitor | absorbance | 39000 nM
CCc1nc2nc(C)cc(Nc3ccc(F)c(Cl)c3)n2n1 | PFF0160c E182D | enzyme activity | inhibitor | absorbance | > 10000 nM
Cc1nc(NC2CCc3cc(Cl)ccc3C2)c2c(C)noc2n1 (stereo not drawn) | PFF0160c | enzyme activity | inhibitor | absorbance | 120 nM
